Source: ChEMBL document CHEMBL1126849, “Synthesis of A-ring fluorinated derivatives of (17 alpha,20E/Z)-[125I]iodovinylestradiols: effect on receptor binding and receptor-mediated target tissue uptake” (J Med Chem, 1993)

Key:
Rattus norvegicus [1] = assay: Biodistribution in uterus/spleen, muscle, lungs of immature female rat after 1 hr administration of 3 micro Ci (111 kBq) in the presence of (+E2); assay type: ADME, organism-based; conditions: in vivo
Summary of the method: (§1)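 Immature female Long Evans rats (21–24 days, 45–70 g), 3–5 per group, unanesthetized in retention cages, given 3 μCi (111 kBq) 125I-labeled steroid by lateral tail vein. Vehicle: ethanol diluted with saline containing 1% Tween-80, final ethanol 9%. +E2 group co-injected 60 μg unlabeled estradiol (1 h only). Killed under ether; tissues KCl-washed, weighed, gamma-counted. Output: %ID/g (mean, SE) and uterus to blood or nontarget (muscle, spleen, lungs) ratios.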

Rattus norvegicus [2] = assay: Biodistribution in uterus/spleen, muscle, lungs of immature female rat after 3 hour administration of 3 micro Ci (111 kBq) in the absence of 60 microg estradiol; assay type: ADME, organism-based; conditions: in vivo; summary of the method: as §1

- ID/g (Rattus norvegicus [1]): 0.81%
- ID/g (Rattus norvegicus [2]): 1.49%
SMILES: C[C@]12CC[C@@H]3c4cc(F)c(O)cc4CC[C@H]3[C@@H]1CC[C@@]2(O)/C=C/I
